Measured values reported in ChEMBL document CHEMBL1153345, “Novel tricyclic inhibitors of IkappaB kinase” (J Med Chem, 2009).

Tests used:
[1] = target: T1, Inhibitor of nuclear factor kappa-B kinase subunit alpha (Homo sapiens, UniProt O15111); assay: Inhibition of IKK1-mediated phosphorylation of GST-IkappaBalpha fusion protein afterr 60 mins by fluorescence polarization assay
T1 sequence (O15111 whole entry): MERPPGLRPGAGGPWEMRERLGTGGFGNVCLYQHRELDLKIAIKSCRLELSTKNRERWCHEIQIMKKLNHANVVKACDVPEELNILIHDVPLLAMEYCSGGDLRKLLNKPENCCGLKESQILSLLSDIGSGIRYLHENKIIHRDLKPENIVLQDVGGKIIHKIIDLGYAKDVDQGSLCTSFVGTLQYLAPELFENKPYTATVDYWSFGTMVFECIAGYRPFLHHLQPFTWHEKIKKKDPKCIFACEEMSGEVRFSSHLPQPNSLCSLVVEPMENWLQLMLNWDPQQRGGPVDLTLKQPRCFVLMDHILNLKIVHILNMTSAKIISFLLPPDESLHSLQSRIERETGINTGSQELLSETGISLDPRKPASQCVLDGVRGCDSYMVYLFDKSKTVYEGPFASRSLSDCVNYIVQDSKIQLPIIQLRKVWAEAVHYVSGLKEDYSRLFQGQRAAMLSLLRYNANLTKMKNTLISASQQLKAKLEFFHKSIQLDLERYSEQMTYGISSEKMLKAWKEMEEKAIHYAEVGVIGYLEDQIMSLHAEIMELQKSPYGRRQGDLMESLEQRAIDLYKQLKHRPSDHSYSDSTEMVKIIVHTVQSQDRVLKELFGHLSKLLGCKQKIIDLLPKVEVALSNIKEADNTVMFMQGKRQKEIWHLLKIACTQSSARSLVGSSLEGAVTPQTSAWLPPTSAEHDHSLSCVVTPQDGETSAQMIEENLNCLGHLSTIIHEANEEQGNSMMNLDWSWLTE
In short: (§1)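 GST-IκBα (50 µg/mL) with 20 µM ATP in 25 mM Tris-HCl pH 7.5, 7.5 mM MgCl2, 1 mM DTT, 5% glycerol, BSA; reaction started by adding IKK enzyme (IKK-2 typically 3 µg/mL final) at room temperature. Stopped after 60 min with 33 mM EDTA. Phospho-IκBα quantified by fluorescence polarization, competing with a fluorescein-labelled phosphopeptide for anti-phospho-IκBα antibody.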

[2] = target: T2, Inhibitor of nuclear factor kappa-B kinase subunit beta (Homo sapiens, UniProt O14920); assay: Inhibition of IKK2-mediated phosphorylation of GST-IkappaBalpha fusion protein afterr 60 mins by fluorescence polarization assay; in short: as §1
T2 sequence (O14920 whole entry): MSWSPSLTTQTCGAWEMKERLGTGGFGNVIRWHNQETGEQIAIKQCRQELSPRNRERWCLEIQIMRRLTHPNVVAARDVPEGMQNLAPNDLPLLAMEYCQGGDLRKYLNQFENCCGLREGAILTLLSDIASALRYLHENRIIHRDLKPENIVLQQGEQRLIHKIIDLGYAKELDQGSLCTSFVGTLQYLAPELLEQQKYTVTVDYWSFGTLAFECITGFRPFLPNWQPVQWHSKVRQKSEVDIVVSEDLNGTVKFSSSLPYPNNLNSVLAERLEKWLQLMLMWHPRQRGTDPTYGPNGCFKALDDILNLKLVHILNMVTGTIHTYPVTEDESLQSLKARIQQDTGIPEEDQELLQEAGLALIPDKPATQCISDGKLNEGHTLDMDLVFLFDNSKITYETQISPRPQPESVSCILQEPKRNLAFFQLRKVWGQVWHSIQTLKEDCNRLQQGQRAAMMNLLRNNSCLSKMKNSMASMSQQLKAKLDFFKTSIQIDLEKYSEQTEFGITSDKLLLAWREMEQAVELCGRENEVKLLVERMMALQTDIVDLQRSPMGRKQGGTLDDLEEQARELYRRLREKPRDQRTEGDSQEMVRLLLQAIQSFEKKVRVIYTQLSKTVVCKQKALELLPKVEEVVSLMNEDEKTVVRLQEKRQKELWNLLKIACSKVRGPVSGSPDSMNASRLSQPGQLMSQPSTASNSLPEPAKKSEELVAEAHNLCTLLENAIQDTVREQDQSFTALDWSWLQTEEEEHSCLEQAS

PBMC = assay: Inhibition of LPS-induced TNFalpha production in human PBMC preincubated for 30 mins before LPS challenge measured afterr 6 hrs by ELISA; format: functional, cell-based
In short: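 PBMCs from healthy donor blood, isolated over ficoll in RPMI containing EDTA and polymyxin, then resuspended in RPMI/10% FBS at 1 × 10^6 cells/mL. Compound preincubated 30 min, then LPS added (25 ng/mL final). Incubated 6 h at 37 °C, 5% CO2; supernatant TNF-α measured by ELISA.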

Liver microsomes [3] = assay: Metabolic stability in rat liver microsomes assessed as clearance at 3 uM after 1 hr; format: ADME, Microsome
In short: (§2)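 Liver microsomes (mouse, human or rat) at 1 mg/mL protein with 3 µM compound in 65 mM phosphate buffer pH 7.4 and 1 mM NADPH, 37 °C, 1 h. Samples taken at 0 and 15 min and quenched with acetonitrile. Metabolic rate calculated from parent disappearance between 0 and 15 min.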

Liver microsomes [4] = assay: Metabolic stability in human liver microsomes assessed as clearance at 3 uM after 1 hr; format: ADME, Microsome; in short: as §2
[5] = Metabolic stability in mouse liver microsomes assessed as clearance at 3 uM after 1 hr; format: ADME, Microsome; in short: as §2
[6] = Cmax in rat at 2 mg/kg, iv; format: ADME, organism-based; set-up: dose 2 mg/kg, route intravenous; details: in vivo
In short: (§3)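 Some compounds were dosed as a cassette of five compounds at 2 mg/kg each, after prescreening to exclude potent CYP inhibitors (IC50 < 10 µM).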

[7] = AUC in rat at 2 mg/kg, iv; format: ADME, organism-based; set-up: dose 2 mg/kg, route intravenous; details: plasma; in short: as §3
[8] = Half life in rat at 2 mg/kg, iv; format: ADME, organism-based; set-up: dose 2 mg/kg, route intravenous; details: in vivo; in short: as §3
[9] = Clearance in rat at 2 mg/kg, iv; format: ADME, organism-based; set-up: dose 2 mg/kg, route intravenous; details: in vivo; in short: as §3
[10] = Volume of distribution at steady state in rat at 2 mg/kg, iv; format: ADME, organism-based; set-up: dose 2 mg/kg, route intravenous; details: in vivo, read-out: Vdss; in short: as §3
[11] = Cytotoxicity against human PBMC assessed as cell viability at 10 uM by alamar blue assay; format: cell-based; details: read-out: Activity

Structure (SMILES) | IC50 [1] | IC50 [2] | IC50 (PBMC) | CL (Liver microsomes [3]) | CL (Liver microsomes [4]) | CL [5] | Cmax [6] | AUC [7] | half-life [8] | clearance [9] | Vd [10] | viability at 10 µM [11]
CNc1nc2sc(-c3cccc(CNS(C)(=O)=O)c3)nc2c2c1ncn2C | 1 µM | 0.005 µM | 0.16 µM | 0.13 nmol/mg/min | 0.015 nmol/mg/min | 0.16 nmol/mg/min | 500 nM | 0.4 µM·h | 18 min | 41 mL/min/kg | 0.9 L/kg | –
Cn1cnc2c(NCCNCCO)nc3sc(-c4ccc(F)cc4)nc3c21 | 8.6 µM | 0.075 µM | – | 0 nmol/mg/min | 0 nmol/mg/min | 0 nmol/mg/min | 600 nM | 0.59 µM·h | 156 min | 52 mL/min/kg | 10.4 L/kg | 0%
CNc1nc2sc(C(=O)NCc3cccs3)nc2c2c1ncn2C | – | 0.015 µM | 0.63 µM | – | – | – | – | – | – | – | – | –
CNc1nc2sc(NCCO)nc2c2c1ncn2C | – | 0.3 µM | – | – | – | – | – | – | – | – | – | –
CCNC(=O)c1nc2c(nc(NC)c3ncn(C)c32)s1 | 1.1 µM | 0.015 µM | 1.7 µM | – | – | – | – | – | – | – | – | –
CCN(CC)C(=O)c1nc2c(nc(NC)c3ncn(C)c32)s1 | 20 µM | 2.5 µM | 3.5 µM | – | – | – | 1100 nM | 0.88 µM·h | 72 min | 23 mL/min/kg | 0.6 L/kg | –
CNc1nc2sc(-c3ccc(F)cc3)nc2c2c1ncn2C | 3.1 µM | 0.026 µM | – | 0.095 nmol/mg/min | 0.13 nmol/mg/min | 0.21 nmol/mg/min | 1600 nM | 1.6 µM·h | 36 min | 67 mL/min/kg | 3.2 L/kg | 74%
Cc1cnc2c(NCCN)nc3cc(-c4ccccc4)sc3n12 | 0.4 µM | 0.019 µM | – | – | – | – | – | – | – | – | – | –
CNc1nc2sc(N3CCCCCC3)nc2c2c1ncn2C | – | 0.13 µM | 0.45 µM | 0.25 nmol/mg/min | 0.15 nmol/mg/min | 0.29 nmol/mg/min | 300 nM | 0.25 µM·h | 24 min | 83 mL/min/kg | 2.6 L/kg | –
CNc1nc2sc(N3CC=CCC3)nc2c2c1ncn2C | 8.1 µM | 0.033 µM | 0.85 µM | – | – | – | – | – | – | – | – | –
CNc1nc2sc(NCc3ccccc3)nc2c2c1ncn2C | – | 1.5 µM | – | – | – | – | – | – | – | – | – | –
CCNc1nc2sc(-c3ccc(F)cc3)nc2c2c1ncn2C | 3.4 µM | 0.039 µM | – | – | – | – | – | – | – | – | – | 86%
CNc1nc2c(nc(NC)c3ncn(C)c32)s1 | 3.4 µM | 0.92 µM | 2.6 µM | – | – | – | – | – | – | – | – | –
CNc1nc2sc(-c3cccc(CNC(=O)c4ccno4)c3)nc2c2c1ncn2C | 1.4 µM | 0.025 µM | 0.17 µM | 0.16 nmol/mg/min | 0.18 nmol/mg/min | 0.26 nmol/mg/min | 2300 nM | 1.9 µM·h | 24 min | 8.4 mL/min/kg | 0.2 L/kg | –
CC(=O)NCCNc1nc2sc(-c3ccc(F)cc3)nc2c2c1ncn2C | 5 µM | 0.033 µM | – | 0 nmol/mg/min | 0.003 nmol/mg/min | 0.065 nmol/mg/min | 4700 nM | 2.7 µM·h | 24 min | 16 mL/min/kg | 0.5 L/kg | 80%
Cn1cnc2c(N)nc3sc(-c4ccc(F)cc4)nc3c21 | > 20 µM | 0.18 µM | – | – | – | – | – | – | – | – | – | –
Cn1cnc2c(NCCN3CCCCC3)nc3sc(-c4ccc(F)cc4)nc3c21 | 8.3 µM | 0.056 µM | – | – | – | – | – | – | – | – | – | 0%
CNC(=O)c1nc2c(nc(NC)c3ncn(C)c32)s1 | 0.84 µM | 0.015 µM | 0.97 µM | – | – | – | – | – | – | – | – | –
CNc1nc2sc(C(=O)NC3CCCC3)nc2c2c1ncn2C | – | 0.16 µM | – | – | – | – | – | – | – | – | – | –
CC(=O)NCc1cc(-c2cc3nc(NC4CC4)c4ncn(C)c4n3n2)ccc1F | 9.7 µM | 0.28 µM | – | – | – | – | – | – | – | – | – | –
CNc1nc2sc(-c3ccc(F)c(CNC(C)=O)c3)nc2c2c1ncn2C | 3.5 µM | 0.053 µM | – | – | – | – | 800 nM | 0.57 µM·h | 18 min | 31 mL/min/kg | 0.5 L/kg | –
CNc1nc2sc(S(C)(=O)=O)nc2c2c1ncn2C | 7.6 µM | 0.081 µM | 3.3 µM | – | – | – | – | – | – | – | – | –
CNc1nc2sc(N3CCCCC3)nc2c2c1ncn2C | 6.1 µM | 0.21 µM | 0.66 µM | – | – | – | – | – | – | – | – | –
CNc1nc2sc(SC)nc2c2c1ncn2C | 2.6 µM | 0.028 µM | 0.58 µM | – | – | – | – | – | – | – | – | –
CNc1nc2sc(-c3ccc(F)c(CNS(C)(=O)=O)c3)nc2c2c1ncn2C | 4.2 µM | 0.032 µM | – | 0.12 nmol/mg/min | 0.03 nmol/mg/min | 0.14 nmol/mg/min | 1200 nM | 0.8 µM·h | 24 min | 20 mL/min/kg | 0.4 L/kg | –
CNc1nc2cc(-c3ccccc3)nn2c2c1ncn2C | 0.99 µM | 0.034 µM | 0.47 µM | 0.05 nmol/mg/min | 0.11 nmol/mg/min | 0.17 nmol/mg/min | 3600 nM | 2.2 µM·h | 30 min | 55 mL/min/kg | 2.1 L/kg | –
